Assay [1] in a line: Selectivity ratio of IC50 for equine serum BChE to IC50 for electric eel AChE. The gist of the method:
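Modified Ellman assay for both enzymes: electric eel AChE with ATCh, or equine serum BuChE with BTCh; DTNB; 0.1 M potassium phosphate pH 8. Compound preincubated 10 min before substrate, absorbance rise at 412 nm at 1-min intervals, 37 °C. Seven concentrations (10⁻³–10⁻⁹ M) run in triplicate. IC50 from log dose–response; ratio = IC50(BuChE)/IC50(AChE).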

Another assay has as its target Cholinesterase (Equus caballus, UniProt P81908). As to the kind of experiment: Inhibition of equine serum BChE using butyrylthiocholine iodide as substrate after 10 mins by Ellman method.
The target of a further assay is Acetylcholinesterase (Electrophorus electricus, UniProt O42275). As to the kind of experiment: Inhibition of electric eel AChE using […] as substrate after 10 mins by Ellman method. (In general: Ellman's reagent forms a yellow product with free thiols.)
Sequence of Acetylcholinesterase (O42275 whole entry): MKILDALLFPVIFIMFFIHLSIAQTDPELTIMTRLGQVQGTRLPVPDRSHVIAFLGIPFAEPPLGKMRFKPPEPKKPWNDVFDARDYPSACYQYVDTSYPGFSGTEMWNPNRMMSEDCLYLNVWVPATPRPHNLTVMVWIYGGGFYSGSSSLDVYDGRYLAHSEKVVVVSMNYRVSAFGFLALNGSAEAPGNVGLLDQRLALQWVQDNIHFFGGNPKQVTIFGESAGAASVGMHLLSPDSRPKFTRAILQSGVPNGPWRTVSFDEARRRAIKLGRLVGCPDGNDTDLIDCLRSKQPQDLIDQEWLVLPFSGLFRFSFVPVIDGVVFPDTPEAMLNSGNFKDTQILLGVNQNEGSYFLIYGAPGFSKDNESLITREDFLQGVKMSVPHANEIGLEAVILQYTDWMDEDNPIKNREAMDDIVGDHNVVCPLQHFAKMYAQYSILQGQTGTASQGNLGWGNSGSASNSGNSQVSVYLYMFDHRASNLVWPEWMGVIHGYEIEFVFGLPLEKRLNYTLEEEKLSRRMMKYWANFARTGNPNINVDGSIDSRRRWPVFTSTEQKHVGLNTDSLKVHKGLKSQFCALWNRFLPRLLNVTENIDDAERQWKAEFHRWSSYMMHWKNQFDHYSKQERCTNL
In assay [2] the target is Acetylcholinesterase (Electrophorus electricus) (UniProt O42275). Conditions: at 0.12 to 0.17 µM.
Sequence of Acetylcholinesterase (Electrophorus electricus) (O42275 24-633 limits assumed): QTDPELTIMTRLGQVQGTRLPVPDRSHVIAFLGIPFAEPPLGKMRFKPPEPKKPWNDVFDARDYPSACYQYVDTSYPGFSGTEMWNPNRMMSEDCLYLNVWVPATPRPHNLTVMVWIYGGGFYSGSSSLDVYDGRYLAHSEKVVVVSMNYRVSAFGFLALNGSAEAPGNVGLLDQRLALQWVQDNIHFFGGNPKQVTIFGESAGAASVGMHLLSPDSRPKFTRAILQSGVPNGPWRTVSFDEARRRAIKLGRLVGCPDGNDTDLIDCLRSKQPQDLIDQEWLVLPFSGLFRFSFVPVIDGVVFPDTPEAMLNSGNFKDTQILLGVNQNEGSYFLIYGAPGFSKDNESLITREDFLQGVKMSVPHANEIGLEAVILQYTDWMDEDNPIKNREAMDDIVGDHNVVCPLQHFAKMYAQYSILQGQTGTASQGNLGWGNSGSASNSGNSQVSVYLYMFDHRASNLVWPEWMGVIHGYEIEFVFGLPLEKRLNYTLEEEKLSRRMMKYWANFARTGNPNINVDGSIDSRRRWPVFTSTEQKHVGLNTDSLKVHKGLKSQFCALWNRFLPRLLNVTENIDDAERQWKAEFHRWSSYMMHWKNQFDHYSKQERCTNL
Assay [3] has the same target. Briefly: Non-competitive inhibition of electric eel AChE using acetylcholine iodide as substrate at 0.10 to 0.14 uM by Lineweaver-Burk method.

Activity calls are given as the source filed them. The rule behind the calls is not given here.

Sequence of Cholinesterase (P81908 whole entry): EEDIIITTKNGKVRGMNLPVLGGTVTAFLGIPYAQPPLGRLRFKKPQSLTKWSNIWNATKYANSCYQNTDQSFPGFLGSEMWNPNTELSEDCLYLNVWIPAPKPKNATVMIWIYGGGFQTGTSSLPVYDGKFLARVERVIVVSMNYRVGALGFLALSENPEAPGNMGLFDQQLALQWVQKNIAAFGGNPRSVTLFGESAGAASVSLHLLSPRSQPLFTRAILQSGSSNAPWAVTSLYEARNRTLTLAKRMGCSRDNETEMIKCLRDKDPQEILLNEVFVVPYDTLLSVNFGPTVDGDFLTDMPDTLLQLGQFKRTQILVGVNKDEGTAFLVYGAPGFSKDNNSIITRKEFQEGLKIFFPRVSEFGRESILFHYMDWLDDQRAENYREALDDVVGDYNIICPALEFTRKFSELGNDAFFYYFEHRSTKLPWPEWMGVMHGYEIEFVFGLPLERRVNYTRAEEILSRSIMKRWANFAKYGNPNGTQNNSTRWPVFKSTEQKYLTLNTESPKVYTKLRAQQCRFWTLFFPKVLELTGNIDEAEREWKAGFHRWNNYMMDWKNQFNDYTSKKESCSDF

The term IC50 denotes the point on the concentration scale where inhibition reaches its midpoint. Read a low IC50 as greater potency. For `Cc1cccc(-c2nnc(-c3ccc(O)cc3O)s2)c1`, the Ratio IC50 in assay [1] amounted to 106. In addition, the values for the IC50 against Cholinesterase and on Acetylcholinesterase were 17 µM and 0.16 µM, respectively. In addition, the inhibition result in assay [2] was “Active”.
Take `Oc1ccc(-c2nnc(-c3ccc(O)c(O)c3)s2)c(O)c1`: the Ratio IC50 in assay [1] was 11.4. Further, the IC50 against Cholinesterase turned out to be 2.16 µM; against Acetylcholinesterase, 0.19 µM.
Taken in the same sequence, the figures for `Oc1ccc(-c2nnc(-c3ccccc3F)s2)c(O)c1` were > 467, > 500 µM and 1.07 µM.
Consider `COc1cc(-c2nnc(-c3ccc(O)cc3O)s2)ccc1O`, for which the Ratio IC50 in assay [1] turned out to be 5.9. Besides, the results for the IC50 on Cholinesterase and against Acetylcholinesterase were 112 µM and 19.2 µM, respectively.
Turning to `Oc1ccc(-c2nnc(-c3ccccc3Cl)s2)c(O)c1`, the Ratio IC50 in assay [1] came out at 127. Further, the 50% inhibitory concentration (IC50) against Cholinesterase worked out at 196 µM; against Acetylcholinesterase, 1.55 µM.
Taken in the same sequence, the figures for `COc1cc(-c2nnc(-c3ccc(O)cc3O)s2)cc(OC)c1OC` were 1150, 196 µM and 0.17 µM.
Taken in the same sequence, the figures for `COc1ccccc1-c1nnc(-c2ccc(O)cc2O)s1` were 7.9, 212 µM and 26.7 µM.
As to `Oc1ccc(-c2nnc(-c3ccc(C(F)(F)F)cc3)s2)c(O)c1`, the inhibition result in assay [3] is “Active”. Besides, the Ratio IC50 in assay [1] came to 294. The results for the IC50 against Cholinesterase and on Acetylcholinesterase were 26.5 µM and 0.09 µM, respectively.
Consider `Oc1ccc(-c2nnc(-c3ccccc3Br)s2)c(O)c1`, for which the Ratio IC50 in assay [1] stood at 4.8. Moreover, the IC50 against Cholinesterase was 0.29 µM; on Acetylcholinesterase, 0.06 µM.
Taken in the same sequence, the figures for `Nc1cccc(-c2nnc(-c3ccc(O)cc3O)s2)c1` were 48.7, 84.3 µM and 1.73 µM.
Taken in the same sequence, the figures for `Oc1ccc(-c2nnc(-c3cc(Cl)ccc3Cl)s2)c(O)c1` were 0.17, 19.1 µM and 112 µM.
Taken in the same sequence, the figures for `Oc1ccc(-c2nnc(-c3cc(Cl)cc(Cl)c3)s2)c(O)c1` were > 11.1, > 500 µM and 45.3 µM.
Take `O=[N+]([O-])c1cccc(-c2nnc(-c3ccc(O)cc3O)s2)c1`: the Ratio IC50 in assay [1] turned out to be 47.9. Besides, the IC50 was determined as 32.1 µM against Cholinesterase and 0.67 µM against Acetylcholinesterase.
On to `Oc1ccc(-c2nnc(-c3ccc(O)cc3O)s2)c(O)c1`, for which the Ratio IC50 in assay [1] was determined as 14.2. Moreover, the IC50 at Cholinesterase is 26.7 µM; at Acetylcholinesterase it was 1.89 µM.
Taken in the same sequence, the figures for `COc1ccc(-c2nnc(-c3ccc(O)cc3O)s2)cc1OC` were > 25.9, > 500 µM and 19.3 µM.
For `COc1cccc(-c2nnc(-c3ccc(O)cc3O)s2)c1` the same measures were 25.5, 27.3 µM and 1.87 µM.
For `CN(C)C(=O)Oc1cccc([N+](C)(C)C)c1` [NEOSTIGMINE BROMIDE] the same measures were 1.4, 0.07 µM and 0.05 µM.
As for `O=[N+]([O-])c1ccccc1-c1nnc(-c2ccc(O)cc2O)s1`, the Ratio IC50 in assay [1] is 27. Further, the IC50 against Cholinesterase is 57.3 µM; on Acetylcholinesterase, 2.12 µM.
`COc1ccc(-c2nnc(-c3ccc(O)cc3O)s2)cc1`: in assay [1], the Ratio IC50 was determined as 44.2. Further, the values for the IC50 against Cholinesterase and at Acetylcholinesterase were 96.3 µM and 2.18 µM, respectively.
For `Cc1cc(-c2nnc(-c3ccc(O)cc3O)s2)ccc1[N+](=O)[O-]` the same measures were 7.1, 148 µM and 20.9 µM.
For `Oc1ccc(-c2nnc(-c3ccc(Cl)cc3Cl)s2)c(O)c1` the same measures were > 3.9, > 500 µM and 128 µM.
Consider `COc1ccc(OC)c(-c2nnc(-c3ccc(O)cc3O)s2)c1`, for which the Ratio IC50 in assay [1] worked out at 40.5. The IC50 against Cholinesterase amounted to 63.3 µM; against Acetylcholinesterase it was 1.56 µM.
